Source: ChEMBL document CHEMBL1146639, “Synthesis and evaluation of nonpeptide substituted spirobenzazepines as potent vasopressin antagonists” (Bioorg Med Chem Lett, 2004)
In brackets after ≈: the same amount, converted by molar mass.

Experiments:
[1] = molecular target: T1, Vasopressin V2 receptor (Homo sapiens, UniProt P30518); assay: Binding affinity measured by inhibition of 3[H] AVP binding to cloned human vasopressin V2 receptor
Outline: (§1)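 Radioligand binding: inhibition of [3H]AVP binding to cloned human V1a or V2 receptors; IC50 in nM.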

[2] = molecular target: T1, Vasopressin V2 receptor; assay: Evaluated for accumulation of cAMP in transfected HEK293 cells expressing human vasopressin V2 receptor; type: functional, cell-based
Outline: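 Functional V2 assay: cAMP accumulation measured in transfected HEK-293 cells expressing human V2 receptor; IC50 in nM.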

[3] = molecular target: T2, Vasopressin V1a receptor (Homo sapiens, UniProt P37288); assay: Binding affinity measured by inhibition of 3[H] AVP binding to cloned human vasopressin V1a receptor; outline: as §1
T2 sequence (P37288 whole entry): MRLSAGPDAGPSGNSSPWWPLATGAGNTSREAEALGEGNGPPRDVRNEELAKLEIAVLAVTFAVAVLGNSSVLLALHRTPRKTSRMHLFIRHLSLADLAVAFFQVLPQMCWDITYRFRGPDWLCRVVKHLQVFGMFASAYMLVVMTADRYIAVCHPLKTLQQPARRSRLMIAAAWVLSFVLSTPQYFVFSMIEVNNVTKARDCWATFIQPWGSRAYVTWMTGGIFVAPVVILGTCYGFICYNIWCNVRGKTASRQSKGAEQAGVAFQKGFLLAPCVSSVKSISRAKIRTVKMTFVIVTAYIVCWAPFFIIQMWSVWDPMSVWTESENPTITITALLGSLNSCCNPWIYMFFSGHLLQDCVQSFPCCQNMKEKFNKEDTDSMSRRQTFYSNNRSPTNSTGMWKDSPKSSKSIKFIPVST

[4] = molecular target: T2, Vasopressin V1a receptor; assay: Evaluated for intracellular calcium mobilization in HEK293 cells transfected to express human vasopressin V1a receptor; type: functional, cell-based
Outline: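 Functional V1a assay: intracellular calcium mobilization measured in HEK-293 cells transfected to express human V1a receptor; IC50 in nM.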

[5] = Half-life determined by human liver microsome stability assay at a concentration of 5 uM; type: ADME; conditions: liver microsomes
[6] = Apparent volume of distribution when 3 mg/Kg dose was administered intravenously; type: ADME, organism-based; conditions: rat, in vivo, iv, read-out: Volume distribution
Outline: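 Rats given a single intravenous dose of 3 mg/kg. Apparent volume of distribution reported in […].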

[7] = Maximum plasma concentration was evaluated in rats at an intravenous dose of 3 mg/kg; type: ADME, organism-based; parameters: dose 3 mg/kg, route intravenous; conditions: rat
[8] = Maximum plasma concentration was evaluated in rats at an oral dose of 30 mg/kg; type: ADME, organism-based; parameters: dose 30 mg/kg, route oral; conditions: rat
Outline: (§2)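 Rats given a single oral dose of 30 mg/kg. Cmax, Tmax, terminal half-life and absolute oral bioavailability determined.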

[9] = Bioavailability was evaluated in rats at an oral dose of 30 mg/kg; type: ADME, organism-based; conditions: rat, in vivo; outline: as §2
[10] = Half-life was evaluated in rats at an intravenous dose of 3 mg/kg; type: ADME, organism-based; parameters: dose 3 mg/kg, route intravenous; conditions: rat, in vivo
[11] = Area under the curve was evaluated at an intravenous dose of 3 mg/kg; type: ADME, organism-based; parameters: dose 3 mg/kg, route intravenous; conditions: rat, in vivo
[12] = Area under the curve was evaluated at an oral dose of 30 mg/kg; type: ADME, organism-based; parameters: dose 30 mg/kg, route oral; conditions: rat, in vivo
[13] = Partition coefficient (logP); type: physicochemical; conditions: octanol/water
[14] = Solubility measured at pH 2; type: physicochemical; conditions: buffer
[15] = Solubility measured at pH 7.4; type: physicochemical; conditions: buffer
[16] = molecular target: T3, Vasopressin V1a receptor (Rattus norvegicus, UniProt P30560); assay: Evaluated for binding affinity towards vasopressin V1a receptor in rat
T3 sequence (P30560 whole entry): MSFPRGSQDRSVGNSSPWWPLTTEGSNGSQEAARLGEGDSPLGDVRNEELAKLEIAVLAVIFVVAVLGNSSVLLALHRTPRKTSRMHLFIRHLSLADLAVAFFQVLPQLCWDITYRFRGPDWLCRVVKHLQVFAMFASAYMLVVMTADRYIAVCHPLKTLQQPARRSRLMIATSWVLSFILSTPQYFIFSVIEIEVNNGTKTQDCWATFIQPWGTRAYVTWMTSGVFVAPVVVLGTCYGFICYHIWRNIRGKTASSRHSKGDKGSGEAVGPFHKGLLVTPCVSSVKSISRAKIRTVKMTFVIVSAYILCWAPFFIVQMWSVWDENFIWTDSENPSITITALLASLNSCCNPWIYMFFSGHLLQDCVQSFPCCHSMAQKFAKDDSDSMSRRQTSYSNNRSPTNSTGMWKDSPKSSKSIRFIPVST
Outline: (§3)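 Binding IC50 measured in cells transfected with rat V1a or rat V2 receptors.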

[17] = Time to reach maximum plasma concentration was evaluated at an oral dose of 30 mg/kg; type: ADME, organism-based; parameters: dose 30 mg/kg, route oral; conditions: rat; outline: as §2
[18] = Half-life was evaluated in rats at an oral dose of 30 mg/kg; type: ADME, organism-based; parameters: dose 30 mg/kg, route oral; conditions: rat, in vivo; outline: as §2
[19] = molecular target: T2, Vasopressin V1a receptor; assay: Binding affinity measured by inhibition of 3[H] AVP binding to cloned human vasopressin V1a receptor (Compound 7o)
Outline: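 Displacement of [3H]AVP from cloned human V1a receptor; IC50 from inhibition of radioligand binding.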

[20] = molecular target: T2, Vasopressin V1a receptor; assay: Evaluated for intracellular calcium mobilization in HEK- 293 cells transfected to express human vasopressin V1a receptor (Compound 7o); type: functional, cell-based, HEK293
Outline: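 Antagonism measured as inhibition of intracellular calcium mobilization in HEK-293 cells transfected with human V1a receptor; IC50 reported.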

[21] = molecular target: T3, Vasopressin V1a receptor; assay: Evaluated for binding affinity towards vasopressin receptor V1a in rat; outline: as §3
[22] = molecular target: Vasopressin V2 receptor (Rattus norvegicus, UniProt Q00788); assay: Evaluated for binding affinity towards vasopressin V2 receptor in rat; outline: as §3
Sequence of Vasopressin V2 receptor (Rattus norvegicus, UniProt Q00788) (Q00788 whole entry): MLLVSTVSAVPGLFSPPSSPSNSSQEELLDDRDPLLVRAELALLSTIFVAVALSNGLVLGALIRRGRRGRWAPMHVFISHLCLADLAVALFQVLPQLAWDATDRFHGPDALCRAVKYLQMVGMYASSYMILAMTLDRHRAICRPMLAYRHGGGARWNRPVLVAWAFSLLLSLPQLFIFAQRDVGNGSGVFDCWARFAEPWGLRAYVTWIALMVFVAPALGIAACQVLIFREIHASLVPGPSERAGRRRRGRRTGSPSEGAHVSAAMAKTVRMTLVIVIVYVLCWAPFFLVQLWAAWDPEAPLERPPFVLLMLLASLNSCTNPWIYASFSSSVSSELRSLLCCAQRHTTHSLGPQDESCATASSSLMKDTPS

T1 sequence (P30518 whole entry): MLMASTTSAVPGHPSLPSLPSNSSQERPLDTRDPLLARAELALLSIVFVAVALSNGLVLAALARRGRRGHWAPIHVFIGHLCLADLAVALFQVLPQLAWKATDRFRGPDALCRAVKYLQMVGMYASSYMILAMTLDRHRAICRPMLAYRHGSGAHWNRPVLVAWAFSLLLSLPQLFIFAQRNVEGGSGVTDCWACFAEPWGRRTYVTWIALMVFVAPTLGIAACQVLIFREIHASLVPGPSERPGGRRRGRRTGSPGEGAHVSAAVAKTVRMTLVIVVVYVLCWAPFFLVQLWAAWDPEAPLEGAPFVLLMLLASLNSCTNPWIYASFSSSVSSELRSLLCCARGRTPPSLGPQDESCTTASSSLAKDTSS

SMILES | IC50 [1] | IC50 [2] | IC50 [3] | IC50 [4] | other results
Cc1ccc(F)cc1C(=O)Nc1ccc(C(=O)N2CCC3(C=C(C(=O)NCCN4CCCC4)CC3)Cc3ccccc32)cc1 (stereo not drawn) | 39 nM | 48 nM | 19 nM | 29 nM | 
Cc1ccc(F)cc1C(=O)Nc1ccc(C(=O)N2CCC3(C=C(C(=O)NCCN4CCCCC4)CC3)Cc3ccccc32)cc1 (stereo not drawn) | 39 nM | 48 nM | 10 nM | 48 nM | IC50 [19]: 16 nM; IC50 [20]: 71 nM
Cc1ccc(F)cc1C(=O)Nc1ccc(C(=O)N2CCC3(C=C(C(=O)NCCN(C)C)CC3)Cc3ccccc32)cc1 (stereo not drawn) | 20 nM | 105 nM |  | 65 nM | 
COC(=O)CNC(=O)C1=CC2(CC1)CCN(C(=O)c1ccc(NC(=O)c3cc(F)ccc3C)cc1)c1ccccc1C2 (stereo not drawn) | 10 nM | 440 nM | 7 nM | 135 nM | 
O=C(NCCO)C1=CC2(CC1)CCN(C(=O)c1ccc(NC(=O)c3ccccc3F)cc1)c1ccccc1C2 (stereo not drawn) | > 1000 nM | > 1000 nM |  |  | 
O=C(NCCN1CCOCC1)C1=CC2(CC1)CCN(C(=O)c1ccc(NC(=O)c3ccccc3F)cc1)c1ccccc1C2 (stereo not drawn) | > 1000 nM |  | 4 nM |  | 
Cc1ccc(F)cc1C(=O)Nc1ccc(C(=O)N2CCC3(C=C(C(=O)NCCCN(C)C)CC3)Cc3ccccc32)cc1 (stereo not drawn) |  | 31 nM |  | 4 nM | 
O=C(NCCN1CCCCC1)C1=CC2(CC1)CCN(C(=O)c1ccc(NC(=O)c3ccccc3F)cc1)c1ccccc1C2 (stereo not drawn) | > 1000 nM | > 1000 nM |  |  | 
O=C(NCCN1CCCC1)C1=CC2(CC1)CCN(C(=O)c1ccc(NC(=O)c3ccccc3F)cc1)c1ccccc1C2 (stereo not drawn) | > 1000 nM | > 1000 nM | 8 nM | 155 nM | 

Continued, in another order:

IC50 [1] | IC50 [2] | IC50 [3] | IC50 [4] | SMILES | other results
18 nM | 350 nM | 24 nM | 78 nM | O=C(O)CNC(=O)C1=CC2(CC1)CCN(C(=O)c1ccc(NC(=O)c3ccccc3-c3ccccc3)cc1)c1ccccc1C2 (stereo not drawn) | 
 | 170 nM |  |  | O=C(NCCO)C1=CC2(CC1)CCN(C(=O)c1ccc(NC(=O)c3ccccc3-c3ccccc3)cc1)c1ccccc1C2 (stereo not drawn) | 
> 1000 nM | > 1000 nM |  |  | CN(C)CCNC(=O)C1=CC2(CC1)CCN(C(=O)c1ccc(NC(=O)c3ccccc3F)cc1)c1ccccc1C2 (stereo not drawn) | 
8 nM | 36 nM | 2 nM | 45 nM | CN(C)CCNC(=O)C1=C[C@]2(CC1)CCN(C(=O)c1ccc(NC(=O)c3ccccc3-c3ccccc3)cc1)c1ccccc1C2 | half-life at 5 µM [5]: 1.08 h; Vd [6]: 6.84 L/kg; Cmax [7]: 2660 nM; Cmax [8]: 790 nM; bioavailability [9]: 22%; half-life [10]: 1.68 h; AUC [11]: 2.06 µM·h; AUC [12]: 4.57 µM·h; logP [13]: 3.63; solubility [14]: 160 µg/mL (≈ 261 µM); solubility [15]: 40 µg/mL (≈ 65.3 µM); IC50 [16]: 33 nM; Tmax [17]: 4 h; half-life [18]: 6.47 h
341 nM | 646 nM | 4 nM | 78 nM | CN(C)CCNC(=O)C1=C[C@@]2(CC1)CCN(C(=O)c1ccc(NC(=O)c3ccccc3F)cc1)c1ccccc1C2 (single isomer, unassigned) | half-life at 5 µM [5]: 0.717 h; Vd [6]: 6.67 L/kg; Cmax [7]: 1800 nM; Cmax [8]: 1100 nM; bioavailability [9]: 42%; half-life [10]: 4.35 h; AUC [11]: 1.68 µM·h; AUC [12]: 7.04 µM·h; logP [13]: 2.45; solubility [14]: 320 µg/mL (≈ 577 µM); solubility [15]: 70 µg/mL (≈ 126 µM); IC50 [21]: 433 nM; Tmax [17]: 4.67 h; IC50 [22]: 444 nM; half-life [18]: 4.15 h
16 nM | 20 nM | 5 nM | 29 nM | CN(C)CCCNC(=O)C1=CC2(CC1)CCN(C(=O)c1ccc(NC(=O)c3ccccc3-c3ccccc3)cc1)c1ccccc1C2 (stereo not drawn) | 
 | 100 nM |  |  | CN(C)CCNC(=O)C1=CC2(CC1)CCN(C(=O)c1ccc(NC(=O)c3ccccc3-c3ccccc3)cc1)c1ccccc1C2 (stereo not drawn) | 
